test system: HEK293; experiment: Inhibitory activity against sphingosine kinase expressed in HEK293 cells at 10 uM; format: cell-based; details: Homo sapiens
Method in brief: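 Sphingosine kinase from cytosolic fractions of HEK 293 cells transfected to overexpress the enzyme (0.125 μg). Substrate D-erythro-sphingosine 10 μM in Triton X-100 (0.25% final), with [³²P]ATP (10 μCi, 1 mM) and MgCl₂ 10 mM. Analogues tested at 10 μM. After 10 min at 37 °C, sphingosine-1-phosphate formation measured. Activity given as % of vehicle-only control; means ± S.D.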

Row | Compound | inhibition [%]
1 | N[C@@H](CO)[C@@H](O)/C=C/c1ccccc1 | 79
2 | CCCCCCCCC[C@@H](O)[C@@H](N)CO | 48
3 | N[C@@H](CO)[C@H](O)CCc1ccccc1 | 59
4 | N[C@@H](CO)[C@@H](O)CCc1ccccc1 | 72
5 | CCCCCCCC(F)/C=C/[C@@H](N)CO (stereo partly drawn) | 80
6 | CCCCCCCCC[C@H](O)[C@@H](N)CO | 50
7 | CCCCCCC/C=C/[C@H](O)[C@@H](N)CO | 70
8 | CCCCCCCCCCCCC/C=C/[C@@H](O)[C@H](CO)N(C)C | 47
9 | N[C@@H](CO)[C@H](O)/C=C/c1ccccc1 | 77
10 | CCCCCCC/C=C/[C@H](F)[C@@H](N)CO | 82
11 | CCCCCCC/C=C/[C@@H](O)[C@@H](N)CO | 69
12 | N[C@@H](CO)[C@@H](F)CCc1ccccc1 | 62
13 | CCCCCCCCC[C@H](F)[C@@H](N)CO | 68

From ChEMBL document CHEMBL1131877, “Structure-activity relationship of short-chain sphingoid bases as inhibitors of sphingosine kinase” (Bioorg Med Chem Lett, 1999)
